In general, inhibition refers to the relative decrease from the control value, in per cent.

This note sets out measurements from PubChem BioAssay.

Assay [1] can be described thus: inhibitors of TNFa-induced NFkB p65 translocation, primary screen, imaging, HUVEC, MLSMR starter and 10KST1 sets (AID 438;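 active = inhibition above 20% together with a positive visual image hit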;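 note: compound added about 3h40 before a 20 min TNFalpha stimulation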;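 for inhibition: signal is the nuclear over cytoplasmic p65 intensity ratio per well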). The conditions noted are these: HUVEC TNFa-induced p65 nuclear translocation; cell count: measured here: nuclei count (cytotoxicity indicator), at 2.08 µM; inhibition: at 2 µM, stronger effect = higher value, 0% TNFa-plus-vehicle, 100% no-TNFa wells.
Assay [2] is described as follows: endothelial E-selectin expression blockers – imaging, HUVEC, immunofluorescence, MLSMR starter and 10KST1 sets, primary screen (AID 487;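 active = visually confirmed hit in the image check and inhibition above 20%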;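 for inhibition: signal is fraction of cell area covered by stained E-selectin grains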;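 for nuclei count: 100% = median nuclei count of all wells on the same plate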). The conditions noted are these: HUVEC TNFalpha-induced E-selectin immunofluorescence imaging, at 2 µM; inhibition: stronger effect = higher value; nuclei count: measured here: cell number, toxicity.
The nature of assay [3]: Primary imaging screen for DUSP6 inhibitors that restore phospho-Erk in transfected HeLa cells, chemical complementation (AID 609;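 active = compounds giving at least 50% inhibition in the cell-based MKP-3 phosphatase rescue imaging test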;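 for inhibition: phospho-Erk level distribution per well compared with pooled transfected vehicle control wells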). The conditions noted are these: HeLa MKP-3 transfected, phospho-Erk imaging KS statistic, at 10 µM, cells stimulated with TPA for 15 min.
Assay [4] deals with Dual specificity protein phosphatase 6 (Homo sapiens) (UniProt Q16828). The assay is described as above. The note with it: HeLa MKP-3 transfected, phospho-Erk imaging KS statistic; at 10 µM; stronger effect = higher value; cells stimulated with TPA for 15 min.
Assay [5] concerns the target Voltage-gated potassium channel subunit beta-2 (Rattus norvegicus) (UniProt P62483). The assay is described as follows: inhibitors of rat Kvbeta2 reductase activity – biochemical, NADPH fluorescence, primary screen (AID 622).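 Note: slope of raw intensity against log time taken from 70 to 1610 s.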 The note with it: recombinant KvBeta, 4-cyanobenzaldehyde reduction, at 10 µM, stronger effect = higher value.
Assay [6] shares this target. Kind of assay: enhancers of rat Kvbeta2 NADPH turnover – biochemical, NADPH fluorescence, primary screen (AID 623;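 active = NADPH fluorescence slope more negative than the mean of all samples by about 3 SD, 99.7% confidence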;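 note: fluorescence intensity change per second fitted from 20 to 320 s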). The conditions noted are these: Recombinant KvBeta, NADPH fluorescence decrease slope, 10 min; at 10 µM; stronger effect = lower value.
For assay [7], the target named is Alpha-2C adrenergic receptor (Homo sapiens) (UniProt P18825). Kind of assay: compounds altering alpha2C-coupled GIRK flux – cell-based, HEK293 alpha2C/GIRK1/2, thallium flux, primary screen (AID 624;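 active = fluorescence slope after compound addition differing from the mean of all screened samples at 99.7% confidence, in either direction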;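 note: slope of fluorescence ratio to pre-addition baseline per second over 15 to 24 s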). The note with it: thallium flux BTC fluorescence, at 10 µM, actives lie on both sides.
Assay [8] is described as follows: inhibitors of larval lipid processing in zebrafish, primary screen, whole organism, PED6 fluorescence, gall bladder and intestine (AID 686;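 active = a full or partial loss of lipid-probe fluorescence in the fish gall bladder, intestine or both, judged by eye; inactive = no fluorescence loss, or compound toxic to the fish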;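 note: larvae 5 to 7 days old with five fish per well; signal comes from phospholipase A2 cleavage of quenched PED6 carried via bile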). The conditions noted are these: Zebrafish larvae PED6 lipid processing, fluorescence scoring; screened at 20 µM (by protocol). The method, boiled down: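 System: live zebrafish larvae aged 5-7 days, whole organism; measure: graded gall bladder and intestinal fluorescence inhibition per well; incubation: overnight exposure; reagent: ingested quenched lipid PED6 at 100 nM; signal: By-eye fluorescence microscopy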

The nature of assay [9]: loss of swimming-algae plug formation – whole organism, Chlamydomonas reinhardtii, WT vs cilia-less mutant, absorbance, 96-well, primary screen (AID 463189;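 active = inhibition at or above 50% relative to wild type and mutant plate controls; inactive = inhibition below 50%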;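 note: 0% = wild type cc124 cells in DMSO and 100% = ciliumless bld1 mutant cells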). The note with it: Chlamydomonas reinhardtii gravitaxis, OD600 absorbance, 2 days; at 10 µM; stronger effect = higher value.
The mark [10] stands for this setting: measured here: cell density z-score.
The mark [11] stands for this setting: measured here: nuclear c-Myc green intensity z-score.
Where [12] appears, read: measured here: nuclear pErk red intensity z-score, stronger effect = higher value.

The structures appear in SMILES notation. Calls of active or inactive are those of the source.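 Rule for the calls, unless noted: active = fluorescence slope higher than the sample average by over 3 SD (cut at about -0.22 in these data, passing the limit was not always enough); inactive = the rest.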

Sequence of Voltage-gated potassium channel subunit beta-2 (Rattus norvegicus) (P62483 whole entry, looked up): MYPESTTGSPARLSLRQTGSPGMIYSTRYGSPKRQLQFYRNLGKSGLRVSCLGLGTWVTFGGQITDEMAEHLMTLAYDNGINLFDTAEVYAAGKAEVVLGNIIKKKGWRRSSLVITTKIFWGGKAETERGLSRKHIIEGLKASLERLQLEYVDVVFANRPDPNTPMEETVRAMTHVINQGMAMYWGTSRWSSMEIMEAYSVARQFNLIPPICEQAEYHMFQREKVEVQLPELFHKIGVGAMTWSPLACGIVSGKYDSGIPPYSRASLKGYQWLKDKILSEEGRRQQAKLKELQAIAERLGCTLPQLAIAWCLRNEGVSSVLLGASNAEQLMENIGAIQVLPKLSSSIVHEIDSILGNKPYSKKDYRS
Sequence of Dual specificity protein phosphatase 6 (Homo sapiens) (Q16828 whole entry, looked up): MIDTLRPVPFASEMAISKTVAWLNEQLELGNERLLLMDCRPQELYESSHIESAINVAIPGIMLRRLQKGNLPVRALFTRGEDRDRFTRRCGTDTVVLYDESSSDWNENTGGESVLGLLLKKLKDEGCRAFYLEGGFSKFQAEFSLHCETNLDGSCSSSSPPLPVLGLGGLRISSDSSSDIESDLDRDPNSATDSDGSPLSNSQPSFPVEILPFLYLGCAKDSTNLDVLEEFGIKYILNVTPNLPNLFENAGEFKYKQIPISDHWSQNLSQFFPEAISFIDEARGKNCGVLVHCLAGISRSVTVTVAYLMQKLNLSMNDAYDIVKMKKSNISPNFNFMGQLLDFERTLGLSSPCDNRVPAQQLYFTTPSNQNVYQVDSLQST
Sequence of Alpha-2C adrenergic receptor (Homo sapiens) (P18825 whole entry, looked up): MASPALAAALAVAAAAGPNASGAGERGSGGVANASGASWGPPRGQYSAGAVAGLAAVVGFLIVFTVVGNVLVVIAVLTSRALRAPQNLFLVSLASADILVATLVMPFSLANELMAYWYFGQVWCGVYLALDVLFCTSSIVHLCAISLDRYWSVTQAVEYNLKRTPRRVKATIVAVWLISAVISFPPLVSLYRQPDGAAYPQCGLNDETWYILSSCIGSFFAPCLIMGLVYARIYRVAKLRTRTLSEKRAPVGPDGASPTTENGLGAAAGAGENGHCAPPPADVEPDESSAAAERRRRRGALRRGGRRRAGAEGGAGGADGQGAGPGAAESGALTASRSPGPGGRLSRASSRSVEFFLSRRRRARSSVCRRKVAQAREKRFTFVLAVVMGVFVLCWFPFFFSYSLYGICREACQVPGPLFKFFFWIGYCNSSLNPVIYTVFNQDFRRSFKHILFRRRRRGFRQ

`O=C(c1ccc(F)cc1)N1CCC(N2CCCCCC2)CC1`: the cell count in [1] was 392. Moreover, the inhibition in assay [1] is -0.5% (inactive); in [2], -100% (inactive); in assay [4], 15.1% (inactive); in assay [9], 43.9% (inactive). The nuclei count in [2] amounted to 138%. The figures for the z-score in [3] (setting [10]), in assay [3] (setting [11]) and in assay [3] (setting [12]) were -0.0132, 0.516 and -0.618, respectively. Moreover, the fluorescence slope in assay [5] was -0.395 (inactive). In assay [6], the NADPH fluorescence slope was -7.7e-06 (inactive). Moreover, the slope in assay [7] is 0.00694 (inactive). The compound was called inactive in assay [8].

For the compound `COc1nc(N(C)S(=O)(=O)c2ccc(C)cc2)nc(C)c1Cl`, in [1], the cell count was 587. Also, the inhibition in assay [1] is -20% (inactive); in assay [2], -69% (inactive); in assay [4] it was 7.73% (inactive); in [9], -4.99% (inactive). The nuclei count in assay [2] came out at 177%. The z-score was -0.267 in [3] (setting [10]), -0.856 in [3] (setting [11]) and 1.29 in assay [3] (setting [12]). Moreover, the fluorescence slope in [5] is -0.362 (inactive). For the same compound, the NADPH fluorescence slope in [6] was -1.7e-05 (inactive). For the same compound, in assay [7], the slope was 0.00412 (inactive). In assay [8], the compound was called inactive.

`CCOC(=O)c1cc(C)n(-c2ccc(OC)c(OC)c2)c1C`: the cell count in assay [1] worked out at 530. Moreover, the inhibition in assay [1] is -8.1% (inactive); in assay [2], -25.1% (inactive); in assay [4], 5.57% (inactive); in [9] it was -0.885% (inactive). In assay [2], this compound returned a nuclei count of 122%. Further, the z-score in [3] (setting [10]) was 1.68; in assay [3] (setting [11]) it was -2.38; in assay [3] (setting [12]) it was -0.201. The fluorescence slope in assay [5] was -0.516 (inactive). The NADPH fluorescence slope in [6] is -0.000114 (inactive). Further, in assay [7], the slope was 0.00418 (inactive). In addition, the compound was called inactive in [8].

As to `Cc1c(N2C(=O)SC(CC(=O)O)C2=O)c(=O)n(-c2ccccc2)n1C` (centres undefined), the cell count in assay [1] was found to be 500. Further, the inhibition was 1.9% (inactive) in assay [1], -80.6% (inactive) in assay [2], -10.5% (inactive) in assay [4] and -1.65% (inactive) in assay [9]. For the same compound, the nuclei count in [2] was 128%. Also, the z-score in assay [3] (setting [10]) was -1.16; in [3] (setting [11]) it was -0.83; in assay [3] (setting [12]) it was -0.709. Moreover, the fluorescence slope in [5] is -0.518 (inactive). In [6], the NADPH fluorescence slope is -3.7e-05 (inactive). Also, in assay [7], the slope is 0.00585 (inactive). Moreover, the compound was classed as inactive in assay [8].

On to `CCOC(=O)C1=C(C)NC(SCC(=O)Nc2nc(C)cs2)=C(C#N)C1c1cccs1` (centres undefined), for which the cell count in assay [1] was 540. Further, the inhibition in [1] was -13.4% (inactive); in assay [2], -57.8% (inactive); in assay [4], -7.28% (inactive); in assay [9], 2.72% (inactive). The compound also yielded a nuclei count in assay [2] of 106%. The z-score in [3] (setting [10]) is 1.78; in assay [3] (setting [11]) it was -0.812; in assay [3] (setting [12]), -0.565. Besides, in assay [5], the fluorescence slope was -0.472 (inactive). The NADPH fluorescence slope in [6] was 6.5e-06 (inactive). The slope in [7] is 0.006 (inactive). In addition, the outcome in assay [8] was inactive.

Take `c1ccc(C2=Nn3c(nnc3-c3ccccn3)SC2)cc1`: the cell count in assay [1] came out at 589. Also, the inhibition was -10.9% (inactive) in assay [1], -79.3% (inactive) in assay [2], -9.66% (inactive) in assay [4] and -6.13% (inactive) in [9]. In assay [2], this compound came in with a nuclei count of 170%. For the same compound, the results for the z-score in assay [3] (setting [10]), in assay [3] (setting [11]) and in assay [3] (setting [12]) were -0.434, 1.46 and 1.25, respectively. Besides, the fluorescence slope in [5] was -0.412 (inactive). The NADPH fluorescence slope in assay [6] was -0.000132 (inactive). Besides, the slope in [7] is 0.00684 (inactive). For the same compound, the call in assay [8] was inactive.

Turning to `COc1ccc2[nH]c3c(N4CCN(Cc5ccc6c(c5)OCO6)CC4)ncnc3c2c1`, in [1], the cell count was 428. The inhibition in assay [1] was -0.7% (inactive); in assay [2] it was -50.8% (inactive); in assay [4] it was 0.671% (inactive); in assay [9] it was 141% (active). The nuclei count in assay [2] came out at 137%. Besides, the z-score in assay [3] (setting [10]) was 0.867; in assay [3] (setting [11]) it was -0.34; in assay [3] (setting [12]), 0.0587. The fluorescence slope in [5] was -0.302 (inactive). The NADPH fluorescence slope in assay [6] was 2.3e-06 (inactive). The slope in [7] was 0.00419 (inactive). Also, in assay [8], the compound was called inactive.

With `CC(=O)Oc1ccccc1C1OC(=O)c2ccccc2N1C(C)=O` (centres undefined), the cell count in assay [1] was determined as 435. In addition, the inhibition was -26.4% (inactive) in assay [1], -136% (inactive) in assay [2], 17.7% (inactive) in assay [4] and 23.1% (inactive) in assay [9]. This compound also came in with a nuclei count in assay [2] of 171%. Besides, the values for the z-score in assay [3] (setting [10]), in [3] (setting [11]) and in [3] (setting [12]) were -0.279, -1.25 and -0.306, respectively. Moreover, the fluorescence slope in assay [5] is -0.274 (inactive). Further, in assay [6], the NADPH fluorescence slope was 9.9e-06 (inactive). Also, the slope in assay [7] is 0.00513 (inactive). In [8], the result was inactive.

Turning to `Cn1c(NCc2ccco2)nc2c1c(=O)n(Cc1ccc(Cl)c(Cl)c1)c(=O)n2C`, the cell count in assay [1] came to 615. For the same compound, the inhibition is -3.6% (inactive) in [1], -47.4% (inactive) in [2], -1.12% (inactive) in [4] and 48.3% (inactive) in [9]. Also, the nuclei count in assay [2] was 147%. In addition, the z-score in assay [3] (setting [10]) is -0.044; in assay [3] (setting [11]) it was 0.293; in [3] (setting [12]) it was 1.11. The fluorescence slope in [5] was -0.511 (inactive). Also, in [6], the NADPH fluorescence slope is -6.1e-05 (inactive). In addition, the slope in assay [7] is 0.00544 (inactive). The compound was classed as inactive in assay [8].

For the compound `CCN(CC)CCN1C(=O)C(=O)/C(=C(/O)c2ccc(F)cc2)C1c1ccncc1` (centres undefined), the cell count in assay [1] was 519. Further, the inhibition in [1] is -13.3% (inactive); in assay [2] it was -36.8% (inactive); in assay [4], -11.5% (inactive); in [9] it was -7.51% (inactive). This compound also came in with a nuclei count in assay [2] of 110%. In addition, the z-score in assay [3] (setting [10]) is 0.315; in assay [3] (setting [11]) it was 0.605; in [3] (setting [12]), -0.561. The fluorescence slope in assay [5] is -0.542 (inactive). Also, in assay [6], the NADPH fluorescence slope was -1e-05 (inactive). In addition, the slope in assay [7] was 0.00505 (inactive). For the same compound, the compound was classed as inactive in assay [8].

`OC1CN=C2Sc3ccccc3N2C1` (centres undefined): the cell count in assay [1] was determined as 530. Also, the inhibition in assay [1] was 13.2% (inactive); in assay [2] it was -227% (inactive); in assay [4], -7.28% (inactive); in [9], -4.68% (inactive). This compound returned a nuclei count in assay [2] of 188%. Besides, the results for the z-score in [3] (setting [10]), in assay [3] (setting [11]) and in assay [3] (setting [12]) were -0.279, 0.975 and 0.81, respectively. Also, in assay [5], the fluorescence slope is -0.378 (inactive). Moreover, the NADPH fluorescence slope in [6] is -1.8e-05 (inactive). Moreover, in assay [7], the slope was 0.00473 (inactive). The compound was classed as inactive in assay [8].

`COC(=O)c1cc2c(=O)n3cccc(C)c3nc2n(Cc2cccnc2)c1=N`: in [1], the cell count was 626. The inhibition is -15% (inactive) in assay [1], -113% (inactive) in assay [2], 25.7% (inactive) in assay [4] and 32.4% (inactive) in assay [9]. Moreover, in assay [2], the nuclei count stood at 159%. The results for the z-score in assay [3] (setting [10]), in assay [3] (setting [11]) and in [3] (setting [12]) were 2.59, -0.798 and -0.054, respectively. In addition, the fluorescence slope in [5] was -0.523 (inactive). Besides, the NADPH fluorescence slope in [6] is -3.6e-05 (inactive). In addition, the slope in [7] was 0.00531 (inactive). In addition, the result in [8] was inactive.

For the compound `COc1ccc(NC2CC(=O)N(C)C2=O)cc1` (centres undefined), in assay [1], the cell count was 334. Further, the inhibition in assay [1] is -4.4% (inactive); in assay [2], 15% (inactive); in assay [4], 7.42% (inactive); in assay [9] it was 30.2% (inactive). The same compound yielded a nuclei count in assay [2] of 92.4%. Moreover, the z-score was -0.811 in [3] (setting [10]), 0.0749 in assay [3] (setting [11]) and 1.77 in assay [3] (setting [12]). The fluorescence slope in [5] is -0.424 (inactive). In addition, the NADPH fluorescence slope in [6] is 1.4e-05 (inactive). Further, in assay [7], the slope was 0.00509 (inactive). For the same compound, the outcome in assay [8] was inactive.
